Laboratory results from ChEMBL document CHEMBL1139213, “Antimicrobial arylcoumarins from Asphodelus microcarpus” (2007).
In brackets after ≈: the same amount, converted by molar mass.

Legend:
Type in all cases: functional
[1] = test system: Escherichia coli; test: Antibacterial activity against Escherichia coli IAM1257
How it was run: (§1)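 Broth microdilution MIC. Bacteria grown 16 h on BHI agar, suspended in MH broth at about (3-6) × 10^6 cfu/mL. Test materials applied at 20–100 mg/mL (as stated, before dilution), serially 2-fold diluted, then mixed with the bacterial suspension. Incubated 24 h at 37°C before MIC read-out. Positive controls: ampicillin for S. aureus and E. coli, penicillin G for P. aeruginosa.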

[2] = test system: Pseudomonas aeruginosa; test: Antibacterial activity against Pseudomonas aeruginosa IAM1058; how it was run: as §1
[3] = test system: Candida albicans; test: Antifungal activity against Candida albicans IAM1099
[4] = test system: Staphylococcus aureus; test: Antibacterial activity against Staphylococcus aureus IAM1011; how it was run: as §1
[5] = test system: Botrytis cinerea; test: Antifungal activity against Botrytis cinerea IAM1069

Row | Molecule | MIC [1] [µg/mL] | MIC [2] [µg/mL] | MIC [3] [µg/mL] | MIC [4] [µg/mL] | MIC [5] [µg/mL] | Activity [5] [µg/mL]
1 | O=c1oc2cc(O)ccc2c(O)c1-c1ccc(O[C@@H]2O[C@H](CO)[C@@H](O)[C@H](O)[C@H]2O)cc1O | 128 (≈ 285 µM) | 256 (≈ 571 µM) | 512 (≈ 1140 µM) | 128 (≈ 285 µM) | 1020 (≈ 2280 µM) | –
2 | CC1(C)S[C@@H]2[C@H](NC(=O)[C@H](N)c3ccccc3)C(=O)N2[C@H]1C(=O)O [AMPICILLIN] | 1 (≈ 2.86 µM) | – | – | < 0.5 | – | –
3 | O=c1oc2cc(O)ccc2c(O)c1-c1ccc(O)cc1O [ASPHODELIN A] | 4 (≈ 14 µM) | 8 (≈ 27.9 µM) | 64 (≈ 224 µM) | 16 (≈ 55.9 µM) | 128 (≈ 447 µM) | –
4 | CC1(C)S[C@@H]2[C@H](NC(=O)Cc3ccccc3)C(=O)N2[C@H]1C(=O)O [PENICILLIN G] | – | 1 (≈ 2.99 µM) | – | – | – | –
5 | NYSTATIN | – | – | < 0.5 | – | – | < 0.5
